Screening data from PubChem.
Sampled rows, rich in hits. Any-hit rate of the full collection: about 9.4%.
SKKanGAS inh – S. pyogenes SKKanGAS growth inhibitors in kanamycin, primary screen, streptokinase expression inhibitor project, SKKanGAS strain, BacTiter-Glo luminescence; 6 h; inhibition, % at 7.5 µM; AID 1662, 2009; 300,000 tested, 1.3% active;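 active means mean replicate score, as percent of positive control median, at least 50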;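 further: strain carries kanamycin resistance gene driven by streptokinase promoter and grows in 40 µg/ml kanamycin; loss of luminescence reflects streptokinase promoter inhibition or plain growth inhibition; 0% = median of DMSO wells and 100% = positive control at its reference dose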
L major viab – Leishmania major promastigote growth inhibition, primary screen; Leishmania major promastigotes, resazurin fluorescence viability; inhibition, % at 10 µM; 200,000 tested, 9% active; AID 1063, 2008; in the data active means inhibition above about 50%;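 further: promastigotes grown with compound for 44 hours at 28 °C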
Mdm2-MdmX inh – inhibitors of human Mdm2-MdmX association, primary screen, cell-based, luminescence, split luciferase, SaOS-2, uHTS. inhibition, % at 8 µM. SaOS-2 split-luciferase Mdm2/MdmX complementation. AID 485346, 2010. Protein Mdm4 (Homo sapiens) + E3 ubiquitin-protein ligase Mdm2 (Homo sapiens), …. 330,000 tested, 3% active;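 active means inhibition of at least 50% at 8 µM in the primary screen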
Target sequence (O15151 whole entry, looked up): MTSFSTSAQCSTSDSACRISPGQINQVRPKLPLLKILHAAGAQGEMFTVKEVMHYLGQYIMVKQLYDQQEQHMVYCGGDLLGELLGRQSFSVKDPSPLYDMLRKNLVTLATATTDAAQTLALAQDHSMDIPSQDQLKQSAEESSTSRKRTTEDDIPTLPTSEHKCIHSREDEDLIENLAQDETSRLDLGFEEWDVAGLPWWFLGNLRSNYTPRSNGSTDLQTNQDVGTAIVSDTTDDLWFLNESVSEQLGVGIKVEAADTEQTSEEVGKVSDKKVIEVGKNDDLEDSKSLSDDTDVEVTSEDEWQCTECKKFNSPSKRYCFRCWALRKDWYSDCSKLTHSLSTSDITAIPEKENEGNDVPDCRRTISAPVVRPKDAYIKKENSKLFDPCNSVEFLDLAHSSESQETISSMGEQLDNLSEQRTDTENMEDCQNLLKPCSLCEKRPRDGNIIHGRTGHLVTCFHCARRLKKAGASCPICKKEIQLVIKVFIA
Target sequence (Q00987 whole entry, looked up): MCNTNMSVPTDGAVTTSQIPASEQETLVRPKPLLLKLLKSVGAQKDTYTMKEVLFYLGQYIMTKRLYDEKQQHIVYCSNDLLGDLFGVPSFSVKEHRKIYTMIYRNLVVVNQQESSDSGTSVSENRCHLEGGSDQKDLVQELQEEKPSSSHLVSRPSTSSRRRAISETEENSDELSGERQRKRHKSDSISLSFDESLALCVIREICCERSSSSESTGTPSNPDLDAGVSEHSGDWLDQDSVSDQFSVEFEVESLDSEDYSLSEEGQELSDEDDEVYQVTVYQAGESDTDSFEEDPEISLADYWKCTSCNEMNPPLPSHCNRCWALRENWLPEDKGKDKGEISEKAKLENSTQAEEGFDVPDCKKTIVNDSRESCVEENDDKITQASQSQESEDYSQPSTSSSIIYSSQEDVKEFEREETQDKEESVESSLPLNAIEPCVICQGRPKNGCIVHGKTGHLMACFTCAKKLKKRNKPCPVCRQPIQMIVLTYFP
CSC inhib – cancer stem cell viability inhibitors, primary screen, luminescence; cancer stem cell-like cells viability; inhibition, % at 7.5 µM; AID 2717, 2010; 300,000 tested, 1.1% active; in the data active means inhibition above about 75%; tested in HMLE shEcad cells
T cruzi inh – inhibitors of intracellular T. cruzi growth, primary screen, luminescence, NIH3T3 host cells. T. cruzi beta-gal in NIH3T3, 90 h. inhibition, % (no concentration beside the values). 300,000 tested, 1.4% active. AID 1885, 2009;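 active means mean inhibition across valid replicates above about 55%, limit read from the data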;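 further: signal also drops with host cell toxicity which is not excluded here; 0% = plate median of DMSO wells and 100% = zero luminescence signal; higher percent means less beta-gal luminescence so fewer parasites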
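compound dosing = single 50 nL compound addition per well in DMSO | material = NIH/3T3 host cells with β-galactosidase reporter T. cruzi | input = 5,000 host fibroblasts per well | timing = ≥90 h infection period, 3 h prior cell attachment | read-out basis = percent inhibition of parasite-derived β-gal signal | detection = GalScreen β-gal luminescence, detergent lysis, 60 min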
Beta cell apopt – inhibitors of cytokine-induced beta cell apoptosis, primary screen, luminescence; INS-1E cytokine-induced death, ATP luminescence, 48 h; percent of positive-control rescue, neutral wells zero; protection from apoptosis, % (concentration not given with the values); 300,000 tested, 0.8% active; AID 435005, 2010;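 active means Every replicate reaches about 75%, or at least half do and their mean reaches it too, limit read from the data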;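 further: 0% = cytokine-treated negative control wells and 100% = positive control rescue; higher means more ATP so stronger rescue from cytokine killing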
* marks the source's active call; other numbers are inactive results; ? = inconclusive; nt = no result given.

SMILES | SKKanGAS inh | L major viab | Mdm2-MdmX inh | CSC inhib | T cruzi inh | Beta cell apopt
Cc1oc(/C=N/NS(=O)(=O)c2ccccc2)cc1Br | 2 | 63* | 27 | 6 | -16 | -7
CCOC(=O)c1cc(-c2cccs2)nc2c1c(C)nn2-c1ccccn1 | 58* | 38 | 36 | 104* | 7 | 65
O=C(O)c1ccc(COc2ccc(CO)cc2Cl)cc1 | 5 | -10 | 7 | -17 | -22 | 1
CN1CCCC(C#CC(O)(c2ccccc2)c2ccccc2)C1 (stereo not given) | 3 | 78* | -14 | -18 | -19 | 2
C=CCn1c(C)cc(C2=NNC(=Nc3ccc(C)cc3)SC2)c1C | 3 | -4 | 19 | -4 | 20 | 0
CCN(Cc1ccccc1)c1ccc(/C=C(\C#N)c2ccccn2)cc1 | -1 | 1 | -168 | 22 | 16 | 11
CCc1ccc(NC(=O)N(CCCN2CCOCC2)C(C)c2cc3cccc(OC)c3o2)cc1 (stereo not given) | -12 | 54* | -9 | 3 | -4 | 0
COc1ccc(-c2sc3ccc(N4CCOCC4)cc3c2C#CCCO)cc1 | nt | nt | 47 | 123* | nt | -2
CC(NC(=O)CN1C(=O)NC2(CCc3ccccc32)C1=O)c1ccc2c(c1)OCCO2 (stereo not given) | nt | nt | 13 | nt | nt | nt
Cc1ccc2nc(NC3=NCN(Cc4ccc5c(c4)OCO5)CN3)nc(C)c2c1 | nt | 100* | nt | nt | nt | nt
COc1ccccc1CN1CCc2c([nH]c3ccccc23)C1 | -7 | nt | 22 | 9 | 17 | -1
CCC(C)C1C(C#N)=C(N)Oc2n[nH]c(C)c21 (stereo not given) | -6 | 67* | 27 | -5 | -7 | -9
CCOC(=O)c1sc(Nc2nc(OC)cc(OC)n2)nc1C | 0 | 54* | 23 | -15 | -19 | 15
CC(C)C(=O)N=C1SC2CS(=O)(=O)CC2N1Cc1ccccc1 (stereo not given) | -3 | 52* | -14 | -7 | 7 | -6
O=C(CSc1nc2ncc(Br)cc2[nH]1)c1cccc([N+](=O)[O-])c1 | 1 | 54* | 7 | 5 | 15 | 2
Cc1cccc(NC(=O)Nc2ccncc2)c1 | 4 | 13 | 3 | -6 | 65* | 7
CCCCNC(=O)Cn1nc([N+](=O)[O-])c([N+](=O)[O-])c1C | 3 | 79* | 10 | 3 | 10 | -3
CCNC(=O)c1cc(Cl)ccc1OC | -16 | 56* | 7 | -4 | -2 | nt
Cn1cccc1/C=N\NC(=O)Cc1ccc(Br)c2ccccc12 | -7 | 37 | 20 | 11 | 7 | 16
OC1CCCN(Cc2c3ccccc3cc3ccccc23)C1 (stereo not given) | 18 | 78* | -27 | 11 | 15 | 16
COCCNC(=O)C1CCN(S(=O)(=O)c2c(C)noc2/C=C/c2cccs2)CC1 | -1 | nt | -2 | -9 | 6 | 5
O=C(CNC(=O)c1ccc(F)cc1)N/N=C/c1cc(Br)ccc1OCc1ccccc1 | ? | 96* | 18 | -6 | 8 | 2
O=C(Nc1ccc(F)c(F)c1)c1ccc(-n2cncn2)c([N+](=O)[O-])c1 | nt | nt | -15 | -8 | nt | 1
O=C(NN1CCOCC1)c1cc(-c2cccs2)nc2ccccc12 | 2 | -1 | -12 | 5 | -33 | -5
Cc1ccc(SCCNC(=S)Nc2ccc(C)cc2C)cc1 | -4 | 9 | 13 | 7 | 58* | -4
SMILES | SKKanGAS inh | L major viab | Mdm2-MdmX inh | CSC inhib | T cruzi inh | Beta cell apopt
O=C(N/N=C/c1c[nH]c2ccccc12)c1cc(-c2ccc(-c3ccccc3)cc2)n[nH]1 | 92* | 0 | 44 | -9 | 33 | 19
CCCc1ccc(OCc2ccc(C(=O)N/N=C/c3cccnc3)o2)cc1 | 2 | nt | -23 | -3 | 0 | -2
O=S(=O)(c1ccc(SCc2cccc(Cl)c2)nc1)N1CCCC1 | nt | nt | 0 | 18 | nt | -2
Cc1nn(Cc2ccccc2)c(C)c1C(=O)OCC(=O)c1cc(C)n(CC(F)(F)F)c1C | 1 | 16 | 29 | 78* | 34 | 9
CCN(Cc1ccncc1)Cc1cn(C)nc1-c1ccc(Oc2ccccc2)cc1 | 2 | 96* | -9 | 40 | 44 | 7
C/C(=N\NC(=O)CCc1ccccc1)C1C(=O)c2ccccc2C1=O | 18 | -3 | 31 | 8 | 17 | 17
COc1ccc(Cl)cc1S(=O)(=O)N(C)CC(=O)N1CCOCC1 | -1 | nt | 7 | 0 | -6 | -1
COc1cc(NS(=O)(=O)c2csc(C(N)=O)c2)cc(OC)c1 | 2 | nt | -7 | -10 | -14 | -2
NC(=O)c1ccc(SCC(=O)OCC(=O)NCc2ccco2)c([N+](=O)[O-])c1 | -1 | nt | 16 | -12 | -1 | -5
CC(C)(C)c1ccc(C(=O)NC(=S)NNC(=O)c2cccs2)cc1 | 104* | 25 | nt | 38 | 56* | 1
COc1ccc(NC(C)C(=O)N/N=C/c2ccccc2OCc2cccc(Br)c2)cc1 (stereo not given) | 25 | -6 | 34 | 21 | 4 | -3
O=C(COC(=O)c1cc([N+](=O)[O-])ccc1N1CCOCC1)Nc1c(Cl)cccc1C(F)(F)F | 0 | nt | 11 | -2 | -2 | 1
COCCN(C(=S)Nc1c(C)cc(C)cc1C)C(C)c1cccnc1 (stereo not given) | 0 | 89* | 15 | -15 | 28 | -2
Fc1ccc(-n2cc(-c3ccccc3)c3c(=S)nc[nH]c32)cc1 | 65* | nt | 34 | 2 | 8 | 20
CCc1cccc(OCCOCCN2CCCC2)c1 | 8 | 97* | -10 | -1 | 43 | -8
O=C(CSc1nnc(-c2cccnc2)n1Cc1ccco1)Nc1cccc(O)c1 | -1 | nt | 15 | -5 | -19 | 9
CN1C(=O)/C(=C/c2ccc(OCc3ccccc3F)cc2)NC1=S | -2 | nt | 13 | -9 | -3 | 0
C=C1C(C(=O)Nc2ccc(OCC)cc2)C1C(=O)Nc1ccc(OCC)cc1 (stereo not given) | -11 | 5 | 37 | 0 | 7 | -3
COc1ccccc1C(=O)N/C(=C\c1cn(S(=O)(=O)N(C)C)c2ccccc12)C(=O)N1CCCC1 | 5 | nt | 15 | -3 | 10 | 2
CS(=O)(=O)N(CCC#N)Cc1ccco1 | 5 | -2 | 4 | -2 | -6 | 2
O=C(NC1CCCC1)C(c1ccncc1)N(Cc1ccccc1)C(=O)c1ccc(-c2ccccc2)[nH]1 (stereo not given) | 11 | 97* | 19 | 15 | 61* | nt
CC(=O)c1ccc(Nc2c3c(nc4ccccc24)CCCC3)cc1 | -13 | nt | 45 | 64 | -1 | 13
CCOc1ccccc1NC(=O)c1sc2ncn(CC(=O)N3CCOCC3)c(=O)c2c1C | -1 | nt | 13 | 8 | 0 | -2
COc1ccc(C2CC(c3ccc(Br)cc3)=NN2C(=S)Nc2ccccc2)cc1 (stereo not given) | -6 | 79* | 2 | 7 | 38 | 3
CCN(CC)CCNC(=O)c1ccc(N2CCCCC2)c(NS(=O)(=O)c2ccc(C)cc2)c1 | -2 | 101* | 27 | 7 | 14 | 0
Cc1cccc(NC(=O)/C=C/c2ccc([N+](=O)[O-])s2)c1 | 11 | 100* | nt | 107* | 59* | 99*
